In one assay the test system is Calu-3. The experiment in a line: Cytotoxicity against human Calu3 cells after 96 hrs by Cell Titer Glo assay. It counts as functional, cell-based. The conditions noted are these: Calu-3, 96 h. An outline of the steps:
(§1)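 Cells were grown in RPMI/L-glutamine with penicillin 1000 U/ml, streptomycin 1 mg/mL and 5% FBS, humidified, at 37 °C and 5% CO2. They were seeded in 384-well plates at 750 (Calu-3) or 500 (H2887) cells/well and left overnight. Compounds in DMSO were added at 50 μM to 1 nM final, with 0.5% DMSO final. After 96 h, CellTiter-Glo was added, plates sat 10 min at room temperature, and luminescence was normalized to DMSO-only wells.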
In general terms: Cellular ATP, detected with luciferase, serves as a proxy for viable cell number.

Assay [1] in a line: Cytotoxicity against human NCI-H2887 cells after 96 hrs by Cell Titer Glo assay. In kind it is functional, cell-based. The conditions noted are these: NCI-H2887, 96 h. An outline of the steps: as §1
Assay [2] relates to C127. The experiment in a line: Epigenetic modulation in mouse C127 cells expressing CMV promoter assessed as induction of GFP expression at 1 uM after 24 hrs by LDR assay.
For assay [3], the system named is C127. As to the kind of experiment: Epigenetic modulation in mouse C127 cells expressing CMV promoter assessed as induction of GFP expression at 10 uM after 24 hrs by LDR assay.

The source made the active and inactive calls. The calls are words filed in the database; no cut-off is given here.

This is an account of results in ChEMBL document CHEMBL2150963, “Anthraquinones from a marine-derived Streptomyces spinoverrucosus” (J Nat Prod, 2012).

As for `Cc1c(O)c(CCC(C)C)c2c3c1OC(C)(C)N=C3c1cccc(O)c1C2=O`, the 50% inhibitory concentration (IC50) (in the assay on Calu-3; in assay [1]) was over 50 µM throughout.
As for `Cc1cc(O)c2c(c1O)C(=O)c1cccc(O)c1C2=O` [ISLANDICIN], the IC50 (in the assay on Calu-3; in assay [1]) was over 50 µM each time.
For `Cc1c(O)c(CCC(C)C)c2c(c1O)C(=O)c1cccc(O)c1C2=O` [LUPINACIDIN A], the IC50 with Calu-3 worked out at 8.8 µM; in assay [1], 3.1 µM.
Consider `Cc1c(O)c2c(c(O)c1C(=O)CCC(C)C)C(=O)c1c(O)cccc1C2=O` [GALVAQUINONE B], for which the IC50 in the assay with Calu-3 was determined as 12.2 µM; in assay [1], 5 µM. Besides, the outcome in the assay with C127 [2] and in the assay on C127 [3] was Active.
For the compound `Cc1cc2c(c(O)c1C(=O)CCC(C)C)C(=O)c1c(O)cccc1C2=O` [GALVAQUINONE A], the 50% inhibitory concentration (IC50) (in the assay on Calu-3; in assay [1]) was over 50 µM throughout. Besides, in the assay on C127 [3], the outcome was Active.
As to `Cc1c(O)c(C(=O)CC(C)C)c2c(c1O)C(=O)c1cccc(O)c1C2=O` [GALVAQUINONE C], the IC50 (with Calu-3; in assay [1]) was over 50 µM throughout.

Broadly, the IC50 is the midpoint of a concentration-inhibition curve. Lower therefore signals inhibition by little substance.
